Assay results as given in ChEMBL document CHEMBL1926569, “Novel (E)-1-(4-methyl-2-(alkylamino)thiazol-5-yl)-3-arylprop-2-en-1-ones as potent antimicrobial agents” (2011).
Converted amounts (≈) assume the structure as drawn.

What was measured:
Aspergillus ochraceus [1] = test: Ratio of ketoconazole to compound for Aspergillus ochraceus ATCC 12066; type: functional
Salmonella typhimurium [2] = test: Antibacterial activity against Salmonella Typhimurium ATCC 13311 after 24 hrs by microdilution method; type: functional, Salmonella enterica subsp. enterica serovar Typhimurium; conditions: Salmonella enterica, ATCC 13311, 24 h
Outline: (§1)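 Broth microdilution in 96-well plates. Bacterial suspensions were adjusted in sterile saline to 1.0 × 10⁵ CFU/ml, prepared daily and kept at 4 °C. Compound was added to LB broth with 1.0 × 10⁴ CFU per well and shaken at 160 rpm for 24 h at […] (so in the source). MIC is the lowest concentration with no visible growth under a binocular microscope. OD655 was also read. Duplicate, repeated three times.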

Talaromyces funiculosus [3] = test: Ratio of bifonazole to compound for Penicillium funiculosum ATCC 36839; type: functional
Aspergillus ochraceus [4] = test: Antifungal activity against Aspergillus ochraceus ATCC 12066 after 72 hrs by serial dilution technique; type: functional; conditions: ATCC 12066, 72 h
Outline: (§2)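 Modified microdilution in 96-well plates. Fungi were kept on malt agar at 4 °C. Spores were washed off in sterile 0.85% saline with 0.1% Tween 80. Compounds were dissolved at 1 mg/ml in 5% DMSO with 0.1% Tween 80 and added to malt broth with inoculum. Plates were shaken at 160 rpm for 72 h at 28 °C. Duplicate, repeated three times.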

Talaromyces funiculosus [5] = test: Antifungal activity against Penicillium funiculosum ATCC 36839 after 72 hrs by serial dilution technique; type: functional; conditions: ATCC 36839, 72 h; outline: as §2
Escherichia coli [6] = test: Antibacterial activity against Escherichia coli ATCC 35210 incubated for 24 hrs followed by serial sub-cultivation for 24 hrs by microdilution; type: functional; conditions: ATCC 35210, 24 h
Outline: (§3)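 MBC: after the 24 h LB broth microdilution (1.0 × 10⁴ CFU per well, 160 rpm), wells were serially sub-cultured into fresh broth plates and incubated a further 24 h. MBC is the lowest concentration with no visible growth, taken as 99.5% killing of the original inoculum. Duplicate, repeated three times.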

Aspergillus niger [7] = test: Antifungal activity against Aspergillus niger ATCC 6275 after 72 hrs by serial dilution technique; type: functional; conditions: ATCC 6275, 72 h; outline: as §2
Trichoderma viride [8] = test: Ratio of bifonazole to compound for Trichoderma viride IAM 5061; type: functional
Staphylococcus aureus [9] = test: Antibacterial activity against Staphylococcus aureus ATCC 6538 after 24 hrs by microdilution method; type: functional; conditions: ATCC 6538, 24 h; outline: as §1
Staphylococcus aureus [10] = test: Antibacterial activity against Staphylococcus aureus ATCC 6538 incubated for 24 hrs followed by serial sub-cultivation for 24 hrs by microdilution method; type: functional; conditions: ATCC 6538, 24 h; outline: as §3
Trichoderma viride [11] = test: Antifungal activity against Trichoderma viride IAM 5061 after 72 hrs by serial dilution technique; type: functional; conditions: IAM 5061, 72 h; outline: as §2
Escherichia coli [12] = test: Antibacterial activity against Escherichia coli ATCC 35210 after 24 hrs by microdilution method; type: functional; conditions: ATCC 35210, 24 h; outline: as §1
Aspergillus ochraceus [13] = test: Antifungal activity against Aspergillus ochraceus after 72 hrs by serial dilution technique
Penicillium ochrochloron [14] = test: Antifungal activity against Penicillium ochrochloron ATCC 9112 incubated for 72 hrs followed by serial sub-cultivation for 72 hrs by serial dilution technique; type: functional; conditions: ATCC 9112, 72 h
Outline: (§4)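 MFC: material from 72 h malt broth microdilution wells was serially sub-cultured into fresh broth plates and incubated a further 72 h at 28 °C. Fungicidal concentration is taken from growth after sub-culture. Duplicate, repeated three times.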

Listeria monocytogenes [15] = test: Antibacterial activity against Listeria monocytogenes NCTC 7973 after 24 hrs by microdilution method; type: functional; conditions: NCTC 7973, 24 h; outline: as §1
Penicillium ochrochloron [16] = test: Antifungal activity against Penicillium ochrochloron ATCC 9112 after 72 hrs by serial dilution technique; type: functional; conditions: ATCC 9112, 72 h; outline: as §2
Salmonella typhimurium [17] = test: Antibacterial activity against Salmonella Typhimurium ATCC 13311 incubated for 24 hrs followed by serial sub-cultivation for 24 hrs by microdilution; type: functional, Salmonella enterica subsp. enterica serovar Typhimurium; conditions: Salmonella enterica, ATCC 13311, 24 h; outline: as §3
Micrococcus flavus [18] = test: Antibacterial activity against Micrococcus flavus ATCC 10240 incubated for 24 hrs followed by serial sub-cultivation for 24 hrs by microdilution; type: functional; conditions: ATCC 10240, 24 h; outline: as §3
Aspergillus ochraceus [19] = test: Antifungal activity against Aspergillus ochraceus ATCC 12066 incubated for 72 hrs followed by serial sub-cultivation for 72 hrs by serial dilution technique; type: functional; conditions: ATCC 12066, 72 h; outline: as §4
Candida albicans [20] = test: Ratio of ketoconazole to compound for Candida albicans isolated from human; type: functional
Micrococcus flavus [21] = test: Antibacterial activity against Micrococcus flavus ATCC 10240 after 24 hrs by microdilution method; type: functional; conditions: ATCC 10240, 24 h; outline: as §1
Enterococcus faecalis [22] = test: Antibacterial activity against Enterococcus faecalis isolated from human after 24 hrs by microdilution method; type: functional; outline: as §1
Pseudomonas aeruginosa [23] = test: Antibacterial activity against Pseudomonas aeruginosa ATCC 27853 after 24 hrs by microdilution method; type: functional; conditions: ATCC 27853, 24 h; outline: as §1
Bacillus cereus [24] = test: Antibacterial activity against clinical isolate of Bacillus cereus after 24 hrs by microdilution method; type: functional; outline: as §1
Aspergillus niger [25] = test: Antifungal activity against Aspergillus niger ATCC 6275 incubated for 72 hrs followed by serial sub-cultivation for 72 hrs by serial dilution technique; type: functional; conditions: ATCC 6275, 72 h; outline: as §4
Aspergillus niger [26] = test: Ratio of bifonazole to compound for Aspergillus niger ATCC 6275; type: functional
Pseudomonas aeruginosa [27] = test: Ratio of ampicillin MIC to compound MIC for Pseudomonas aeruginosa ATCC 27853; type: functional
Aspergillus flavus [28] = test: Antifungal activity against Aspergillus flavus ATCC 9643 after 72 hrs by serial dilution technique; type: functional; conditions: ATCC 9643, 72 h; outline: as §2
Listeria monocytogenes [29] = test: Antibacterial activity against Listeria monocytogenes NCTC 7973 incubated for 24 hrs followed by serial sub-cultivation for 24 hrs by microdilution; type: functional; conditions: NCTC 7973, 24 h; outline: as §3
Penicillium ochrochloron [30] = test: Ratio of bifonazole to compound for Penicillium ochrochloron ATCC 9112; type: functional
Aspergillus fumigatus [31] = test: Antifungal activity against Aspergillus fumigatus isolated from human incubated for 72 hrs followed by serial sub-cultivation for 72 hrs by serial dilution technique; type: functional; outline: as §4
Aspergillus ochraceus [32] = test: Ratio of bifonazole to compound for Aspergillus ochraceus ATCC 12066; type: functional
Candida albicans [33] = test: Antifungal activity against Candida albicans isolated from human after 72 hrs by serial dilution technique; type: functional; outline: as §2
Aspergillus flavus [34] = test: Antifungal activity against Aspergillus flavus ATCC 9643 incubated for 72 hrs followed by serial sub-cultivation for 72 hrs by serial dilution technique; type: functional; conditions: ATCC 9643, 72 h; outline: as §4
Penicillium ochrochloron [35] = test: Ratio of ketoconazole to compound for Penicillium ochrochloron ATCC 9112; type: functional
Enterococcus faecalis [36] = test: Antibacterial activity against Enterococcus faecalis isolated from human incubated for 24 hrs followed by serial sub-cultivation for 24 hrs by microdilution; type: functional; outline: as §3
Candida albicans [37] = test: Ratio of bifonazole to compound for Candida albicans isolated from human; type: functional
Trichoderma viride [38] = test: Antifungal activity against Trichoderma viride IAM 5061 incubated for 72 hrs followed by serial sub-cultivation for 72 hrs by serial dilution technique; type: functional; conditions: IAM 5061, 72 h; outline: as §4
Bacillus cereus [39] = test: Antibacterial activity against clinical isolate of Bacillus cereus incubated for 24 hrs followed by serial sub-cultivation for 24 hrs by microdilution; type: functional; outline: as §3
Pseudomonas aeruginosa [40] = test: Antibacterial activity against Pseudomonas aeruginosa ATCC 27853 incubated for 24 hrs followed by serial sub-cultivation for 24 hrs by microdilution; type: functional; conditions: ATCC 27853, 24 h; outline: as §3
Talaromyces funiculosus [41] = test: Antifungal activity against Penicillium funiculosum ATCC 36839 incubated for 72 hrs followed by serial sub-cultivation for 72 hrs by serial dilution technique; type: functional; conditions: ATCC 36839, 72 h; outline: as §4
Aspergillus fumigatus [42] = test: Ratio of ketoconazole to compound for Aspergillus fumigatus isolated from human; type: functional
Candida albicans [43] = test: Antifungal activity against Candida albicans isolated from human incubated for 72 hrs followed by serial sub-cultivation for 72 hrs by serial dilution technique; type: functional; outline: as §4

CCNc1nc(C)c(C(=O)/C=C/c2ccccc2Cl)s1
Ratio (Aspergillus ochraceus [1]): 10
MIC (Salmonella typhimurium [2]): 48.9 µM (≈ 15 µg/mL)
Ratio (Talaromyces funiculosus [3]): 10
MIC (Aspergillus ochraceus [4]): 32.7 µM (≈ 10 µg/mL)
MIC (Talaromyces funiculosus [5]): 32.7 µM (≈ 10 µg/mL)
MBC (Escherichia coli [6]): 61.1 µM (≈ 18.7 µg/mL)
MIC (Aspergillus niger [7]): 49 µM (≈ 15 µg/mL)
Ratio (Trichoderma viride [8]): 10
MIC (Staphylococcus aureus [9]): 81.7 µM (≈ 25.1 µg/mL)
MBC (Staphylococcus aureus [10]): 98.1 µM (≈ 30.1 µg/mL)
MIC (Trichoderma viride [11]): 32.7 µM (≈ 10 µg/mL)
MIC (Escherichia coli [12]): 48.9 µM (≈ 15 µg/mL)
MIC (Aspergillus ochraceus [13]): 49 µM (≈ 15 µg/mL)
MFC (Penicillium ochrochloron [14]): 65.3 µM (≈ 20 µg/mL)
MIC (Listeria monocytogenes [15]): 98.1 µM (≈ 30.1 µg/mL)
MIC (Penicillium ochrochloron [16]): 32.7 µM (≈ 10 µg/mL)
MBC (Salmonella typhimurium [17]): 61.1 µM (≈ 18.7 µg/mL)
MBC (Micrococcus flavus [18]): 98.1 µM (≈ 30.1 µg/mL)
MFC (Aspergillus ochraceus [19]): 49 µM (≈ 15 µg/mL)
Ratio (Candida albicans [20]): 10
MIC (Micrococcus flavus [21]): 65.3 µM (≈ 20 µg/mL)
MIC (Enterococcus faecalis [22]): 48.9 µM (≈ 15 µg/mL)
MIC (Pseudomonas aeruginosa [23]): 48.9 µM (≈ 15 µg/mL)
MIC (Bacillus cereus [24]): 32.7 µM (≈ 10 µg/mL)
MFC (Aspergillus niger [25]): 65.3 µM (≈ 20 µg/mL)
Ratio (Aspergillus niger [26]): 10
Ratio (Pseudomonas aeruginosa [27]): 10
MIC (Aspergillus flavus [28]): 49 µM (≈ 15 µg/mL)
MBC (Listeria monocytogenes [29]): 114 µM (≈ 35.1 µg/mL)
Ratio (Penicillium ochrochloron [30]): 10
MFC (Aspergillus fumigatus [31]): 65.3 µM (≈ 20 µg/mL)
Ratio (Aspergillus ochraceus [32]): 10
MIC (Candida albicans [33]): 32.7 µM (≈ 10 µg/mL)
MFC (Aspergillus flavus [34]): 65.3 µM (≈ 20 µg/mL)
Ratio (Penicillium ochrochloron [35]): 10
MBC (Enterococcus faecalis [36]): 61.1 µM (≈ 18.7 µg/mL)
Ratio (Candida albicans [37]): 10
MFC (Trichoderma viride [38]): 65.3 µM (≈ 20 µg/mL)
MBC (Bacillus cereus [39]): 65.3 µM (≈ 20 µg/mL)
MBC (Pseudomonas aeruginosa [40]): 61.1 µM (≈ 18.7 µg/mL)
MFC (Talaromyces funiculosus [41]): 65.3 µM (≈ 20 µg/mL)
Ratio (Aspergillus fumigatus [42]): 10
MFC (Candida albicans [43]): 65.3 µM (≈ 20 µg/mL)
